Reference: ChEMBL document CHEMBL4041520, “Novel pyrimidine-2,4-dione-1,2,3-triazole and furo[2,3-d]pyrimidine-2-one-1,2,3-triazole hybrids as potential anti-cancer agents: Synthesis, computational and X-ray analysis and biological evaluation” (Eur J Med Chem, 2017)

test system: A549; assay: Antiproliferative activity against human A549 cells after 72 hrs by MTT assay; type: functional, cell-based; conditions: A549, 72 h
Outline: (§1)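 Monolayers grown in DMEM with 10% FBS and 2 mM L-glutamine at 37 °C, 5% CO2. Cells seeded at 5000 per well on day 0. Compounds added in five 10-fold dilutions (0.01–100 µM), DMSO ≤0.1%, for 72 h. MTT absorbance converted to percentage growth versus untreated wells. IC50 by linear regression of the dose-response curve; highest concentration reported when not reached. Quadruplicate points, three experiments.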

| SMILES | IC50 [µM] |
| --- | --- |
| O=c1[nH]c(=O)n(Cc2cn(-c3ccc(Cl)cc3)nn2)cc1Br | 40.9 |
| O=c1[nH]c(=O)n(Cc2cn(Cc3ccccc3)nn2)cc1I | > 100 |
| CCCCCc1ccc(C#Cc2c(-c3ccc(CCCCC)cc3)oc3nc(=O)n(Cc4cn(-c5ccccc5F)nn4)cc23)cc1 | 38.6 |
| O=c1nc2oc(C3CC3)c(C#CC3CC3)c2cn1Cc1cn(-c2ccccc2F)nn1 | 38.3 |
| O=c1c(I)cn(Cc2cn(-c3ccc(F)cc3)nn2)c(=O)n1Cc1cn(-c2ccc(F)cc2)nn1 | 78.7 |
| O=c1nc2oc(C3CC3)c(C#CC3CC3)c2cn1Cc1cn(Cc2ccccc2)nn1 | 4.81 |
| CCCCCCC#Cc1c(CCCCCC)oc2nc(=O)n(Cc3cn(-c4ccc(F)cc4)nn3)cc12 | > 100 |
| O=c1nc2oc(C3CC3)cc2cn1Cc1cn(-c2ccc(Cl)cc2)nn1 | 61 |
| CCCCCc1ccc(C#Cc2c(-c3ccc(CCCCC)cc3)oc3nc(=O)n(Cc4cn(Cc5ccccc5)nn4)cc23)cc1 | > 100 |

test system: HepG2; assay: Antiproliferative activity against human HepG2 cells after 72 hrs by MTT assay; type: functional, cell-based; conditions: HepG2, 72 h; outline: as §1

| SMILES | IC50 [µM] |
| --- | --- |
| O=c1[nH]c(=O)n(Cc2cn(-c3ccc(Cl)cc3)nn2)cc1Br | 19.1 |
| O=c1[nH]c(=O)n(Cc2cn(Cc3ccccc3)nn2)cc1I | > 100 |
| CCCCCc1ccc(C#Cc2c(-c3ccc(CCCCC)cc3)oc3nc(=O)n(Cc4cn(-c5ccccc5F)nn4)cc23)cc1 | 72.5 |
| O=c1nc2oc(C3CC3)c(C#CC3CC3)c2cn1Cc1cn(-c2ccccc2F)nn1 | 39.1 |
| O=c1c(I)cn(Cc2cn(-c3ccc(F)cc3)nn2)c(=O)n1Cc1cn(-c2ccc(F)cc2)nn1 | 53.5 |
| O=c1nc2oc(C3CC3)c(C#CC3CC3)c2cn1Cc1cn(Cc2ccccc2)nn1 | 2.67 |
| CCCCCCC#Cc1c(CCCCCC)oc2nc(=O)n(Cc3cn(-c4ccc(F)cc4)nn3)cc12 | > 100 |
| O=c1nc2oc(C3CC3)cc2cn1Cc1cn(-c2ccc(Cl)cc2)nn1 | > 100 |
| CCCCCc1ccc(C#Cc2c(-c3ccc(CCCCC)cc3)oc3nc(=O)n(Cc4cn(Cc5ccccc5)nn4)cc23)cc1 | > 100 |

test system: CFPAC-1; assay: Antiproliferative activity against human CFPAC-1 cells after 72 hrs by MTT assay; type: functional, cell-based; conditions: CFPAC-1, 72 h; outline: as §1

| SMILES | IC50 [µM] |
| --- | --- |
| O=c1[nH]c(=O)n(Cc2cn(-c3ccc(Cl)cc3)nn2)cc1Br | 39.5 |
| O=c1[nH]c(=O)n(Cc2cn(Cc3ccccc3)nn2)cc1I | > 100 |
| CCCCCc1ccc(C#Cc2c(-c3ccc(CCCCC)cc3)oc3nc(=O)n(Cc4cn(-c5ccccc5F)nn4)cc23)cc1 | > 100 |
| O=c1nc2oc(C3CC3)c(C#CC3CC3)c2cn1Cc1cn(-c2ccccc2F)nn1 | 54.5 |
| O=c1c(I)cn(Cc2cn(-c3ccc(F)cc3)nn2)c(=O)n1Cc1cn(-c2ccc(F)cc2)nn1 | 51.2 |
| O=c1nc2oc(C3CC3)c(C#CC3CC3)c2cn1Cc1cn(Cc2ccccc2)nn1 | 4.59 |
| CCCCCCC#Cc1c(CCCCCC)oc2nc(=O)n(Cc3cn(-c4ccc(F)cc4)nn3)cc12 | > 100 |
| O=c1nc2oc(C3CC3)cc2cn1Cc1cn(-c2ccc(Cl)cc2)nn1 | > 100 |
| CCCCCc1ccc(C#Cc2c(-c3ccc(CCCCC)cc3)oc3nc(=O)n(Cc4cn(Cc5ccccc5)nn4)cc23)cc1 | > 100 |

test system: HeLa; assay: Antiproliferative activity against human HeLa cells after 72 hrs by MTT assay; type: functional, cell-based; conditions: not given; outline: as §1

| SMILES | IC50 [µM] |
| --- | --- |
| O=c1[nH]c(=O)n(Cc2cn(-c3ccc(Cl)cc3)nn2)cc1Br | 33.3 |
| O=c1[nH]c(=O)n(Cc2cn(Cc3ccccc3)nn2)cc1I | > 100 |
| CCCCCc1ccc(C#Cc2c(-c3ccc(CCCCC)cc3)oc3nc(=O)n(Cc4cn(-c5ccccc5F)nn4)cc23)cc1 | 9 |
| O=c1nc2oc(C3CC3)c(C#CC3CC3)c2cn1Cc1cn(-c2ccccc2F)nn1 | 51.2 |
| O=c1c(I)cn(Cc2cn(-c3ccc(F)cc3)nn2)c(=O)n1Cc1cn(-c2ccc(F)cc2)nn1 | 41.9 |
| O=c1nc2oc(C3CC3)c(C#CC3CC3)c2cn1Cc1cn(Cc2ccccc2)nn1 | 6.51 |
| CCCCCCC#Cc1c(CCCCCC)oc2nc(=O)n(Cc3cn(-c4ccc(F)cc4)nn3)cc12 | > 100 |
| O=c1nc2oc(C3CC3)cc2cn1Cc1cn(-c2ccc(Cl)cc2)nn1 | > 100 |
| CCCCCc1ccc(C#Cc2c(-c3ccc(CCCCC)cc3)oc3nc(=O)n(Cc4cn(Cc5ccccc5)nn4)cc23)cc1 | 73 |

test system: SW-620; assay: Antiproliferative activity against human SW620 cells after 72 hrs by MTT assay; type: functional, cell-based; conditions: SW-620, 72 h; outline: as §1

| SMILES | IC50 [µM] |
| --- | --- |
| O=c1[nH]c(=O)n(Cc2cn(-c3ccc(Cl)cc3)nn2)cc1Br | > 100 |
| O=c1[nH]c(=O)n(Cc2cn(Cc3ccccc3)nn2)cc1I | > 100 |
| CCCCCc1ccc(C#Cc2c(-c3ccc(CCCCC)cc3)oc3nc(=O)n(Cc4cn(-c5ccccc5F)nn4)cc23)cc1 | 57.1 |
| O=c1nc2oc(C3CC3)c(C#CC3CC3)c2cn1Cc1cn(-c2ccccc2F)nn1 | 49.1 |
| O=c1c(I)cn(Cc2cn(-c3ccc(F)cc3)nn2)c(=O)n1Cc1cn(-c2ccc(F)cc2)nn1 | 94.8 |
| O=c1nc2oc(C3CC3)c(C#CC3CC3)c2cn1Cc1cn(Cc2ccccc2)nn1 | 9.72 |
| CCCCCCC#Cc1c(CCCCCC)oc2nc(=O)n(Cc3cn(-c4ccc(F)cc4)nn3)cc12 | > 100 |
| O=c1nc2oc(C3CC3)cc2cn1Cc1cn(-c2ccc(Cl)cc2)nn1 | > 100 |
| CCCCCc1ccc(C#Cc2c(-c3ccc(CCCCC)cc3)oc3nc(=O)n(Cc4cn(Cc5ccccc5)nn4)cc23)cc1 | > 100 |

test system: NIH3T3; assay: Antiproliferative activity against mouse NIH/3T3 cells after 72 hrs by MTT assay; type: cell-based; conditions: NIH3T3, 72 h; outline: as §1

| SMILES | IC50 [µM] |
| --- | --- |
| O=c1[nH]c(=O)n(Cc2cn(-c3ccc(Cl)cc3)nn2)cc1Br | 6.7 |

test system: WI-38; assay: Antiproliferative activity against human WI38 cells after 72 hrs by MTT assay; type: cell-based; conditions: WI-38, 72 h; outline: as §1

| SMILES | IC50 [µM] |
| --- | --- |
| O=c1[nH]c(=O)n(Cc2cn(Cc3ccccc3)nn2)cc1I | 55.2 |
| CCCCCc1ccc(C#Cc2c(-c3ccc(CCCCC)cc3)oc3nc(=O)n(Cc4cn(-c5ccccc5F)nn4)cc23)cc1 | 7.34 |
| O=c1nc2oc(C3CC3)c(C#CC3CC3)c2cn1Cc1cn(-c2ccccc2F)nn1 | 45.9 |
| O=c1c(I)cn(Cc2cn(-c3ccc(F)cc3)nn2)c(=O)n1Cc1cn(-c2ccc(F)cc2)nn1 | < 0.01 |
| O=c1nc2oc(C3CC3)c(C#CC3CC3)c2cn1Cc1cn(Cc2ccccc2)nn1 | 0.29 |
| CCCCCCC#Cc1c(CCCCCC)oc2nc(=O)n(Cc3cn(-c4ccc(F)cc4)nn3)cc12 | > 100 |
| O=c1nc2oc(C3CC3)cc2cn1Cc1cn(-c2ccc(Cl)cc2)nn1 | > 100 |
| CCCCCc1ccc(C#Cc2c(-c3ccc(CCCCC)cc3)oc3nc(=O)n(Cc4cn(Cc5ccccc5)nn4)cc23)cc1 | 2.65 |
